Reference: ChEMBL document CHEMBL4732215, “In vitro and in vivo antiplasmodial activity of novel quinoline derivative compounds by molecular hybridization” (Eur J Med Chem, 2021)

Columns and labels:
[1] = Cytotoxicity against human WI26VA4 cells assessed as reduction in cell viability incubated for 48 hrs by MTT assay; assay type: cell-based
[2] = Selectivity index, ratio of CC50 for human WI-26VA-4 cells to IC50 for chloroquine-resistant ring-stage Plasmodium falciparum W2 infected in human RBC; assay type: toxicity; conditions: read-out: Ratio CC50/IC50
Plasmodium falciparum = experiment: Antimalarial activity against chloroquine-resistant Plasmodium falciparum W2 infected in human RBC assessed as reduction in HRP2 level by ELISA; assay type: functional, organism-based; conditions: W2, Erythrocyte
[3] = (§1) Hemolytic activity against human RBC at 150 uM incubated for 16 hrs by spectrophotometric analysis; assay type: ADME, cell-based, Erythrocyte; conditions: human red blood cells (erythrocytes), read-out: Activity
In short: (§2)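 Red blood cells were incubated with compound at 37 °C for 16 h, with 1% saponin as positive and PBS as negative control. Tubes were centrifuged at 2000 rpm for 3 min, and supernatant absorbance was read at 540 nm. Percent hemolysis was calculated relative to the saponin and PBS mean absorbances. Means were compared by ANOVA with Tukey test.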

Plasmodium berghei [4] = experiment: Antimalarial activity against Plasmodium berghei NK65 infected in Swiss mouse assessed as parasitemia at 15 mg/kg, po administered for 4 days and measured on day 9 post infection by Giemsa staining based microscopic analysis (reference value: 100 %); assay type: functional; conditions: time 4 day
In short: (§3)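 Modified suppressive test in female Swiss mice infected with P. berghei NK65. Compounds were solubilized in 5% DMSO, diluted in water, and given by gavage. Parasitemia was read on Giemsa-stained blood smears on days 5 and 9 post-infection. Inhibition of parasite multiplication = [(A−B)/A]×100, where A is parasitemia of the water + 5% DMSO group.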

Ferriprotoporphyrin IX [5] = experiment: Binding affinity to Fe(III)PPIX (unknown origin) assessed as reduction in hypochromism by UV-Vis spectrophotometric analysis relative to control; conditions: concentration not given here
In short: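 Soret band (402 nm) absorbance of Fe(III)PPIX in Tris pH 7.5/aqueous DMSO was followed while 0.3 mM compound was titrated in to saturation. The blank was treated the same way to subtract compound absorbance. Hypochromism was taken as the percentage reduction in absorption intensity. Run in triplicate.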

Plasmodium berghei [6] = experiment: Antimalarial activity against Plasmodium berghei NK65 infected in Swiss mouse assessed as parasitemia at 15 mg/kg, po administered for 4 days and measured on day 5 post infection by Giemsa staining based microscopic analysis (reference value: 100 %); assay type: functional; conditions: time 4 day; in short: as §3
Plasmodium berghei [7] = experiment: Antimalarial activity against Plasmodium berghei NK65 infected in Swiss mouse assessed as parasitemia at 25 mg/kg, po administered for 4 days and measured on day 5 post infection by Giemsa staining based microscopic analysis (reference value: 100 %); assay type: functional; conditions: time 4 day; in short: as §3
Plasmodium berghei [8] = experiment: Antimalarial activity against Plasmodium berghei NK65 infected in Swiss mouse assessed as parasitemia at 25 mg/kg, po administered for 4 days and measured on day 9 post infection by Giemsa staining based microscopic analysis (reference value: 100 %); assay type: functional; conditions: time 4 day; in short: as §3
Ferriprotoporphyrin IX [9] = experiment: Binding affinity to Fe(III)PPIX (unknown origin) assessed as association constant by UV-Vis spectrophotometric analysis relative to control
In short: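 UV-vis titration against Fe(III)PPIX at pH 7.5. Hemin stock was in DMSO and diluted in aqueous DMSO with 0.2 M Tris buffer pH 7.5. A 0.3 mM compound solution in the same solvent ratio was added in aliquots to 2 mL hemin solution. The blank received the same additions, and its absorbance was subtracted. A at 402 nm (Soret band) was fitted to a 1:1 complexation model by nonlinear least squares to give K. Run in triplicate.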

Plasmodium berghei [10] = experiment: Antimalarial activity against Plasmodium berghei NK65 infected in Swiss mouse assessed as parasitemia at 5 mg/kg, po administered for 4 days and measured on day 9 post infection by Giemsa staining based microscopic analysis (reference value: 100 %); assay type: functional; conditions: time 4 day
In short: (§4)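 Modified Peters 4-day suppressive test in female Swiss mice infected with P. berghei NK65. Dosing was by gavage, with compounds dissolved in 5% DMSO and diluted in water. Parasitemia was read on Giemsa-stained blood smears. Inhibition of parasite multiplication = [(A−B)/A]×100, where A is the water + 5% DMSO group and B the treated group; both are group mean parasitemias.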

Plasmodium berghei [11] = experiment: Antimalarial activity against Plasmodium berghei NK65 infected in Swiss mouse assessed as parasitemia at 5 mg/kg, po administered for 4 days and measured on day 5 post infection by Giemsa staining based microscopic analysis (reference value: 100 %); assay type: functional; conditions: time 4 day; in short: as §4
Erythrocyte = experiment: as §1; assay type: ADME, cell-based; conditions: erythrocyte, 16 h, 150 µM; in short: as §2
Plasmodium berghei [12] = experiment: Antimalarial activity against Plasmodium berghei NK65 infected in Swiss mouse assessed as parasitemia at 10 mg/kg, po administered for 4 days and measured on day 5 post infection by Giemsa staining based microscopic analysis (reference value: 100 %); assay type: functional; conditions: time 4 day; in short: as §3
Plasmodium berghei [13] = experiment: Antimalarial activity against Plasmodium berghei NK65 infected in Swiss mouse assessed as parasitemia at 10 mg/kg, po administered for 4 days and measured on day 9 post infection by Giemsa staining based microscopic analysis (reference value: 100 %); assay type: functional; conditions: time 4 day; in short: as §3

Row | SMILES | CC50 at 48 h [1] | selectivity ratio [2] | IC50 (Plasmodium falciparum) | hemolysis at 16 h, 150 µM [3] | other results
1 | Oc1ccc(/C=N/Nc2ccnc3cc(Cl)ccc23)c(O)c1 | 7.27 µM | 30.9 | 0.235 µM | < 10% | 
2 | Oc1ccc(/C=N/CCNc2ccnc3cc(Cl)ccc23)c(O)c1 | 171 µM | 990 | 0.172 µM | < 10% | Activity (Plasmodium berghei [4]): 40.13%; inhibition (Ferriprotoporphyrin IX [5]): 50.4%; Activity (Plasmodium berghei [6]): 71.15%; Activity (Plasmodium berghei [7]): 93.7%; Activity (Plasmodium berghei [8]): 41.01%; log K (Ferriprotoporphyrin IX [9]): 4.77
3 | Oc1cc(O)cc(/C=N/Nc2ccnc3cc(Cl)ccc23)c1 | 12.9 µM | 20.6 | 0.625 µM | < 10% | 
4 | C[C@@H]1CC[C@H]2[C@@H](C)C(=O)O[C@@H]3O[C@@]4(C)CC[C@@H]1[C@]32OO4 [ARTEMISININ] |  |  |  |  | Activity (Plasmodium berghei [10]): 96.64%; Activity (Plasmodium berghei [11]): 94.9%
5 | COc1cc(/C=N/Nc2ccnc3cc(Cl)ccc23)ccc1O | 10.8 µM | 45.8 | 0.235 µM | < 10% | 
6 | CC1(C)[C@@H](O[C@@H]2OC[C@H](O[C@@H]3OC[C@@H](O)[C@H](O)[C@H]3O)[C@H](O[C@H]3O[C@H](CO)[C@@H](O)[C@H](O)[C@H]3O)[C@H]2O[C@@H]2O[C@H](CO)[C@@H](O)[C@H](O)[C@H]2O[C@H]2O[C@H](CO)[C@@H](O)[C@H](O)[C@H]2O)CC[C@]2(C)[C@H]3CCC45OCC6(CC[C@@](C)(C=O)C[C@@H]64)[C@H](O)C[C@@]5(C)[C@]3(C)CC[C@@H]12 (some centres undefined) [SAPONIN] |  |  |  |  | Activity (Erythrocyte): Toxic
7 | O=C(O)c1ccc(/C=N/CCNc2ccnc3cc(Cl)ccc23)cc1 | > 28.3 µM | > 195 | 0.145 µM | < 10% | Activity (Plasmodium berghei [4]): 21.67%; Activity (Plasmodium berghei [6]): 72.64%
8 | O=Cc1ccc(/C=N/CCNc2ccnc3cc(Cl)ccc23)cc1 | 138 µM | 861 | 0.16 µM |  | 
9 | O=C(O)c1ccc(/C=N/Nc2ccnc3cc(Cl)ccc23)cc1 | 82 µM | 245 | 0.335 µM | < 10% | 
10 | Oc1ccc(/C=N/CCNc2ccnc3cc(Cl)ccc23)cc1 | 130 µM | 802 | 0.162 µM | < 10% | 
11 | CCN(CC)CCCC(C)Nc1ccnc2cc(Cl)ccc12 (centres undefined) [CHLOROQUINE] | > 19.4 µM |  |  |  | Activity (Plasmodium berghei [12]): 94.04%; Activity (Plasmodium berghei [13]): 41.27%; Activity (Erythrocyte): Non-Toxic
12 | Oc1cc(O)cc(/C=N/CCNc2ccnc3cc(Cl)ccc23)c1 | 79.3 µM | 387 | 0.205 µM | < 10% | 
13 | Oc1ccccc1/C=N/CCNc1ccnc2cc(Cl)ccc12 | 25.3 µM | 97.4 | 0.26 µM | < 10% | 
